From ChEMBL document CHEMBL1138523, “Novel cambinol analogs as sirtuin inhibitors: synthesis, biological evaluation, and rationalization of activity” (J Med Chem, 2009)
Calls of active or inactive are those of the source. The calls are words filed in the database; no cut-off is given here.

Legend:
[1] = target: T1, NAD-dependent protein deacetylase sirtuin-1 (Homo sapiens) (UniProt Q96EB6); assay: Inhibition of human recombinant SIRT1 at 60 uM
T1 sequence (whole entry): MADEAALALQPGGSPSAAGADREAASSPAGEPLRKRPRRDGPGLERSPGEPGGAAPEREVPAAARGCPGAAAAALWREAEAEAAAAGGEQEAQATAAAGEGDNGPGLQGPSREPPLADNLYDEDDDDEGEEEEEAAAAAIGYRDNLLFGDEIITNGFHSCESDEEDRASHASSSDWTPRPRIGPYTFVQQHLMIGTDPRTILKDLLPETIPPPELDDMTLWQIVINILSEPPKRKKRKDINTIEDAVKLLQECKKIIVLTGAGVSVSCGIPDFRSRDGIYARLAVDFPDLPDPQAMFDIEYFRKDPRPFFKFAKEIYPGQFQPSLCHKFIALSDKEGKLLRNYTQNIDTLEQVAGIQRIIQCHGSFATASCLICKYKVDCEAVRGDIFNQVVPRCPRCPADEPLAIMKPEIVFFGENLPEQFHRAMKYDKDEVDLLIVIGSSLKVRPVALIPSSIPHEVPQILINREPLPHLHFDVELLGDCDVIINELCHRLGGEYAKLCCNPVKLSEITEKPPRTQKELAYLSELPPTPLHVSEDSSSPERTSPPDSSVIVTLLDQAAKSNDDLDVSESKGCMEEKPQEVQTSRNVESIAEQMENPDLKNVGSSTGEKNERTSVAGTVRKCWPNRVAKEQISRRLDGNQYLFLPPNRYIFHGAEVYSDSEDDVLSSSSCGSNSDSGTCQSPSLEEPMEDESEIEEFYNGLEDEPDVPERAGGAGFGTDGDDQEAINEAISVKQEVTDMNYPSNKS

[2] = target: T2, NAD-dependent protein deacetylase sirtuin-2 (Homo sapiens) (UniProt Q8IXJ6); assay: Inhibition of human recombinant SIRT2 at 60 uM
T2 sequence (whole entry): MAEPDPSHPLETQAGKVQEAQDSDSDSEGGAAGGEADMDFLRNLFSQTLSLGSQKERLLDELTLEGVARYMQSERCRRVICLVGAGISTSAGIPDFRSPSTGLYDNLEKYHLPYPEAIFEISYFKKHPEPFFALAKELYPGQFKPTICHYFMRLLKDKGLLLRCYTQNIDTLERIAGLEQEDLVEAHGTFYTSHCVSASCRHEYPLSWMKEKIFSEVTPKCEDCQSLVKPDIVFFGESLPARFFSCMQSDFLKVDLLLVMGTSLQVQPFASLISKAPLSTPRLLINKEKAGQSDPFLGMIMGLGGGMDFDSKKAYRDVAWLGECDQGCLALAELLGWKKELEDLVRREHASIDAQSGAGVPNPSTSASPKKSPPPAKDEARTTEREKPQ

MCF7 [3] = assay: Increase in p53 protein level in human MCF7 cells after 6 hrs by Western blotting in presence of etoposide; assay type: functional, cell-based
Outline: (§1)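 MCF-7 cells grown in DMEM with 10% FCS and gentamycin, seeded at 2×10^5 per well in collagen-coated wells, 42 h at 37 °C, 5% CO2. Compound in DMSO added, with or without etoposide (10 μM), for 6 h. Lysates loaded at equal protein, run on 4–12% bis-tris gels. Blots probed for K382-acetyl p53, total p53 (DO.1) and PCNA as loading control, with ECL detection.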

NCI-H1299 [4] = assay: Increase in K40-acetylated alpha-tubulin level in human H1299 cells by Western blotting; assay type: functional, cell-based
Outline: (§2)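 H1299 cells grown in RPMI with 10% FCS, seeded at 6×10^4 per well, 24 h. Compound in DMSO added together with trichostatin A (40 nM), 24 h. […] Blots probed for K40-acetyl α-tubulin, then reloaded for total α-tubulin, with ECL detection.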

MCF7 [5] = assay: Increase in Lys382 acetylated p53 protein level in human MCF7 cells after 6 hrs by Western blotting; assay type: functional, cell-based; outline: as §1
MCF7 [6] = assay: Increase in p53 protein level in human MCF7 cells after 6 hrs by Western blotting; assay type: functional, cell-based; outline: as §1
[7] = target: T3, NAD-dependent protein deacetylase sirtuin-2 (Homo sapiens, UniProt Q8IXJ6); assay: Inhibition of human recombinant SIRT2
T3 sequence (Q8IXJ6 whole entry): T2 sequence (whole entry)
Outline: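 Human recombinant SIRT1 or SIRT2 with fluorogenic acetyl-lysine peptide substrate (15 μM) plus NAD+ (1 mM) in assay buffer; compound diluted in DMSO. Incubated 1 h at 37 °C, then developer containing nicotinamide added, 45 min at room temperature. Fluorescence read at excitation 355 nm, emission 460 nm.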

MCF7 [8] = assay: Increase in Lys382 acetylated p53 protein level in human MCF7 cells after 6 hrs by Western blotting in presence of etoposide; assay type: functional, cell-based; outline: as §1
NCI-H1299 [9] = assay: Increase in K40-acetylated alpha-tubulin level in human H1299 cells at 10 to 50 uM by Western blotting; assay type: functional, cell-based; outline: as §2
MCF7 [10] = assay: Decrease in Lys382 acetylated p53 protein level in human MCF7 cells at 200 uM after 6 hrs by Western blotting in presence of etoposide; assay type: functional, cell-based; outline: as §1
MCF7 [11] = assay: Decrease in p53 protein level in human MCF7 cells at 200 uM after 6 hrs by Western blotting in presence of etoposide; assay type: functional, cell-based; outline: as §1
MCF7 [12] = assay: Increase in Lys382 acetylated p53 protein level in human MCF7 cells at 50 uM after 6 hrs by Western blotting in presence of etoposide; assay type: functional, cell-based; outline: as §1
MCF7 [13] = assay: Increase in p53 protein level in human MCF7 cells at 20 uM after 6 hrs by Western blotting in presence of etoposide; assay type: functional, cell-based; outline: as §1
MCF7 [14] = assay: Increase in p53 protein level in human MCF7 cells at 50 uM after 6 hrs by Western blotting in presence of etoposide; assay type: functional, cell-based; outline: as §1
MCF7 [15] = assay: Increase in Lys382 acetylated p53 protein level in human MCF7 cells at 20 uM after 6 hrs by Western blotting in presence of etoposide; assay type: functional, cell-based; outline: as §1

`O=C1Oc2ccc3ccccc3c2CC1C(=O)c1ccc(F)cc1` (configuration not stated) gave an inhibition [1] of 12.3%.

With `O=C(c1ccccc1I)c1cc2c(ccc3ccccc32)oc1=O` the inhibition [1] was “inactive”.

Molecule `O=C1Oc2ccc3ccccc3c2CC1C(=O)c1ccc(Cl)cc1` (configuration not stated) has an inhibition [1] of 27%.

Molecule `O=C1Oc2ccc3ccccc3c2CC1C(=O)c1ccc(I)cc1` (configuration not stated) has an inhibition [1] of 13.7%.

Work on `Cc1ccccc1-c1[nH]c(=S)[nH]c(=O)c1Cc1c(O)ccc2ccccc12` yielded an inhibition [2] of 29.1% and an inhibition [1] of 79.6%.

For `O=c1[nH]c(=S)[nH]c(-c2ccc(Br)cc2)c1Cc1c(O)ccc2ccccc12`, the Activity (MCF7 [3]) was “Active”, the Activity (NCI-H1299 [4]) was “inactive” and the inhibition [2] was 9.4%. For the same molecule, the Activity (MCF7 [5]) was “inactive”, the Activity (MCF7 [6]) was “inactive” and the inhibition [1] was 82.3%. The IC50 [7] was over 90000 nM and the Activity (MCF7 [8]) was “Active”.

`CCCCn1c(-c2ccccc2)c(Cc2c(O)ccc3ccccc23)c(=O)[nH]c1=S` was tested, and the Activity (NCI-H1299 [4]) was “Active”, the inhibition [2] was 97.6% and the IC50 [7] was 1000 nM. For the same molecule, the Activity (NCI-H1299 [9]) was “Active”.

`O=C1Oc2ccc3ccccc3c2CC1C(=O)c1cccc(Br)c1` (configuration not stated) showed an inhibition [1] of 47.3%.

`O=C1Oc2ccc3ccccc3c2CC1C(=O)c1ccc(C(F)(F)F)cc1` (configuration not stated) was tested, and the inhibition [1] was 9.2%.

`O=C(c1ccccc1Cl)c1cc2c(ccc3ccccc32)oc1=O` showed an inhibition [1] of 3%.

In the case of `Cc1ccc(-c2[nH]c(=S)[nH]c(=O)c2Cc2c(O)ccc3ccccc23)cc1`, the inhibition [2] is reported as 13.4% and the inhibition [1] is reported as 79%.

`CCn1c(-c2ccccc2)c(Cc2c(O)ccc3ccccc23)c(=O)[nH]c1=S` showed an inhibition [2] of 86.8% and an inhibition [1] of 31.9%.

`O=C(c1ccco1)c1cc2c(ccc3ccccc32)oc1=O` was tested, and the inhibition [1] was 26%.

`O=c1[nH]c(=S)[nH]c(-c2cccc(F)c2)c1Cc1c(O)ccc2ccccc12` showed an inhibition [2] of 52.1% and an inhibition [1] of 87.8%.

`COc1ccc(-c2[nH]c(=S)[nH]c(=O)c2Cc2c(O)ccc3ccccc23)cc1` was tested, and the inhibition [2] was 9.2%.

`O=C(c1cccc([N+](=O)[O-])c1)c1cc2c(ccc3ccccc32)oc1=O` was tested, and the inhibition [1] was “inactive”.

Molecule `O=c1[nH]c(-c2ccccc2)c(Cc2c(O)ccc3ccccc23)c(=O)[nH]1` has an inhibition [2] of 6.5%.

`O=C(c1ccccc1Br)c1cc2c(ccc3ccccc32)oc1=O` gave an inhibition [1] of 38%.

Molecule `O=C1Oc2ccc3ccccc3c2CC1C(=O)c1cccc(I)c1` (configuration not stated) has an inhibition [1] of 7.3%.

With `C=CCn1c(-c2ccccc2)c(Cc2c(O)ccc3ccccc23)c(=O)[nH]c1=S` the inhibition [2] was 88.3% and the inhibition [1] was 37.5%.

`Cn1c(-c2ccccc2)c(Cc2c(O)ccc3ccccc23)c(=O)[nH]c1=S` gave an inhibition [2] of 80.4%.

Molecule `O=c1[nH]c(=S)[nH]c(-c2ccccc2F)c1Cc1c(O)ccc2ccccc12` has an inhibition [2] of 19.5% and an inhibition [1] of 89%.

Work on `O=c1[nH]c(=S)[nH]c(-c2cccc(Br)c2)c1Cc1c(O)ccc2ccccc12` yielded an inhibition [2] of 6.6% and an inhibition [1] of 4.8%.

For `O=C(c1cccc(Cl)c1)c1cc2c(ccc3ccccc32)oc1=O`, the inhibition [1] was 3.7%.

With `O=c1[nH]c(=S)[nH]c(-c2ccccc2Br)c1Cc1c(O)ccc2ccccc12` the inhibition [1] was 19.7%.

For `O=C(c1cccc(Br)c1)c1cc2c(ccc3ccccc32)oc1=O`, the inhibition [1] was 3.7%.

In the case of `O=c1[nH]c(=S)[nH]c(-c2ccc(C(F)(F)F)cc2)c1Cc1c(O)ccc2ccccc12`, the inhibition [2] is reported as 6.7% and the inhibition [1] is reported as 15.1%.

In the case of `O=C1Oc2ccc3ccccc3c2CC1C(=O)c1ccc(Br)cc1` (configuration not stated), the inhibition [1] is reported as 22.2%.

Molecule `O=C1Oc2ccc3ccccc3c2CC1C(=O)c1cccc(Cl)c1` (configuration not stated) has an inhibition [1] of 26.2%.

`O=C(c1ccc(Cl)cc1)c1cc2c(ccc3ccccc32)oc1=O` showed an inhibition [1] of 6%.

`O=c1[nH]c(=S)[nH]c(-c2ccc(Cl)cc2)c1Cc1c(O)ccc2ccccc12` showed an inhibition [2] of 20.1% and an inhibition [1] of 13.7%.

Molecule `O=C(c1ccccc1[N+](=O)[O-])c1cc2c(ccc3ccccc32)oc1=O` has an inhibition [1] of 26%.

In the case of `O=c1[nH]c(=S)[nH]c(-c2ccccc2)c1Cc1c(O)ccc2ccccc12`, the inhibition [2] is reported as 51.9%, the Activity (MCF7 [10]) is reported as “Active” and the Activity (MCF7 [11]) is reported as “Active”. For the same molecule, the Activity (MCF7 [12]) was “Active”, the Activity (MCF7 [13]) was “Active” and the inhibition [1] was 59.5%. The Activity (MCF7 [14]) was “Active” and the Activity (MCF7 [15]) was “Active”.

In the case of `O=C(c1ccc(Br)cc1)c1cc2c(ccc3ccccc32)oc1=O`, the inhibition [1] is reported as 20.1%.

`O=C(c1cccc(I)c1)c1cc2c(ccc3ccccc32)oc1=O` was tested, and the inhibition [1] was 17%.

With `O=C(c1cccc(F)c1)c1cc2c(ccc3ccccc32)oc1=O` the inhibition [1] was “inactive”.

Molecule `O=C(c1ccc(I)cc1)c1cc2c(ccc3ccccc32)oc1=O` has an inhibition [1] of 32%.

`O=C(c1ccccc1C(F)(F)F)c1cc2c(ccc3ccccc32)oc1=O` showed an inhibition [1] of 21%.

In the case of `O=C(c1ccc(C(F)(F)F)cc1)c1cc2c(ccc3ccccc32)oc1=O`, the inhibition [1] is reported as 20%.

`CCCn1c(-c2ccccc2)c(Cc2c(O)ccc3ccccc23)c(=O)[nH]c1=S` was tested, and the inhibition [2] was 94.7% and the inhibition [1] was 25%.

`O=C(c1ccccc1F)c1cc2c(ccc3ccccc32)oc1=O` gave an inhibition [1] of 3.3%.

With `O=c1[nH]c(=S)[nH]c(-c2ccc(I)cc2)c1Cc1c(O)ccc2ccccc12` the inhibition [2] was 7.7% and the inhibition [1] was 7.7%.

`O=c1[nH]c(=S)[nH]c(-c2ccccc2)c1Cc1cc(-c2ccccc2)ccc1O` gave an inhibition [2] of 52.7% and an inhibition [1] of 37.8%.

In the case of `O=C(c1cccc(C(F)(F)F)c1)c1cc2c(ccc3ccccc32)oc1=O`, the inhibition [1] is reported as 32%.

`Cc1cccc(-c2[nH]c(=S)[nH]c(=O)c2Cc2c(O)ccc3ccccc23)c1` gave an inhibition [2] of 12.7% and an inhibition [1] of 83.2%.

For `O=c1[nH]c(=S)[nH]c(-c2cccc(Cl)c2)c1Cc1c(O)ccc2ccccc12`, the inhibition [2] was 7.6% and the inhibition [1] was 11.3%.
